ChEMBL document CHEMBL1126763, “Nonpeptide angiotensin II receptor antagonists. Synthesis and biological activity of potential prodrugs of benzimidazole-7-carboxylic acids” (J Med Chem, 1993)

Assays:
Rattus norvegicus [1] = assay: Inhibitory activity on AII (100 ng/kg iv) -induced pressor response after administration at 0.1 mg/kg po in Dawley rats at 1 h; assay type: functional
In short: (§1)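 Conscious male Sprague-Dawley rats received test compounds orally at 0.1 mg/kg. AII (100 ng/kg iv) was given as a pressor challenge at each time point after dosing, and percent inhibition of the pressor response was recorded. Experiments were run in duplicate (n = 2); parent drug and one ester used n = 3. Inhibition may vary by less than 30%.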

[2] = target: T1, Angiotensin II receptor (Rattus norvegicus) (UniProt P29089+P25095+P35351); assay: Inhibitory activity on AII (100 ng/kg iv)-induced pressor response after administration at 0.1 mg/kg po in conscious male Sprague-Dawley rats at 3 h.; assay type: functional, organism-based; set-up: dose 0.1 mg/kg; in short: as §1
Rattus norvegicus [3] = assay: Inhibitory activity on AII (100 ng/kg iv) -induced pressor response after administration at 0.1 mg/kg po in Dawley rats at 0.5 h; assay type: functional; in short: as §1
[4] = target: T1, Angiotensin II receptor (Rattus norvegicus); assay: Inhibitory activity on AII (100 ng/kg iv)-induced pressor response after administration at 0.1 mg/kg po in conscious male Sprague-Dawley rats at 7 h.; assay type: functional, organism-based; set-up: dose 0.1 mg/kg; in short: as §1
[5] = target: T1, Angiotensin II receptor (Rattus norvegicus); assay: Inhibitory activity on AII (100 ng/kg iv)-induced pressor response after administration at 0.1 mg/kg po in conscious male Sprague-Dawley rats at 2 h.; assay type: functional, organism-based; set-up: dose 0.1 mg/kg; in short: as §1
[6] = target: T1, Angiotensin II receptor (Rattus norvegicus); assay: Inhibitory activity on AII (100 ng/kg iv)-induced pressor response after administration at 0.1 mg/kg po in conscious male Sprague-Dawley rats at 24 h.; assay type: functional, organism-based; set-up: dose 0.1 mg/kg; in short: as §1
[7] = target: T1, Angiotensin II receptor (Rattus norvegicus); assay: Inhibitory activity on AII (100 ng/kg iv)-induced pressor response after administration at 0.1 mg/kg po in conscious male Sprague-Dawley rats at 5 h.; assay type: functional, organism-based; set-up: dose 0.1 mg/kg; in short: as §1
[8] = Tested for half- life in rat small intestine homogenate (1%); assay type: ADME
In short: (§2)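 Prodrugs (final 10 μg/mL) were incubated at 37 °C in rat 1% small intestine homogenate, 2% liver homogenate or 10% plasma. Aliquots taken from 10 s to 30 min were deproteinized with methanol, and the residue was redissolved in 1/15 M phosphate buffer. Released parent acid was measured by HPLC (ODS column, UV 258 nm, 0.01 M KH2PO4/MeCN 55/45). t1/2 was taken from the concentration change; mean ± SD, n = 3.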

[9] = Tested for Half- life in rat liver homogenate (2%); assay type: ADME; in short: as §2
[10] = Tested for Half- life in rat plasma homogenate (10%) at 37 degree Centigrade; assay type: ADME; in short: as §2
[11] = target: T1, Angiotensin II receptor (Rattus norvegicus); assay: Inhibitory activity on AII (100 ng/kg iv)-induced pressor response at 0.1 mg/kg po in conscious male Sprague-Dawley rats at 1 h.; assay type: functional, organism-based; set-up: dose 0.1 mg/kg; in short: as §1
[12] = Tested against A II at (100 ng/kg iv) in Dawley rats (n=2). 24 h; assay type: functional; in short: as §1
[13] = target: T1, Angiotensin II receptor (Rattus norvegicus); assay: Inhibitory effect on AII (100 ng/kg iv)-induced pressor response after administration at 0.1 mg/kg po in conscious male Sprague-Dawley rats at 0.5 h.; assay type: functional, organism-based; set-up: dose 0.1 mg/kg; in short: as §1

Row | SMILES | inhibition [2] | inhibition [4] | inhibition [5] | inhibition [6] | inhibition [7] | half-life [8] | half-life [9] | half-life [10] | inhibition [11] | inhibition [13] | inhibition in vivo at 0.1 mg/kg (Rattus norvegicus [1]) | inhibition in vivo at 0.1 mg/kg (Rattus norvegicus [3]) | Inhibition [12]
1 | CCCCc1nc2cccc(C(=O)OCCN(C)C)c2n1Cc1ccc(-c2ccccc2-c2nn[nH]n2)cc1 | 32% | 14% | 27% | 9% | 26% |  |  |  |  |  | 19% | 0% | 
2 | CCCCOC(=O)c1cccc2nc(CCCC)n(Cc3ccc(-c4ccccc4-c4nn[nH]n4)cc3)c12 | 78% | 90% | 80% | 76% | 88% |  |  |  |  |  | 40% | 16% | 
3 | CCCCc1nc2cccc(C(=O)O)c2n1Cc1ccc(-c2ccccc2-c2nnn(C)n2)cc1 | 9% | 26% | 6% | 23% | 13% |  |  |  |  |  | 26% | 22% | 
4 | CCCCc1nc2cccc(C(=O)OCCO)c2n1Cc1ccc(-c2ccccc2-c2nn[nH]n2)cc1 | 11% | 25% | 10% | 20% | 21% |  |  |  |  |  | 7% | 7% | 
5 | CCCCc1nc2cccc(C(=O)OCc3oc(=O)oc3C)c2n1Cc1ccc(-c2ccccc2-c2nnn(Cc3oc(=O)oc3C)n2)cc1.CCCCc1nc2cccc(C(=O)OCc3oc(=O)oc3C)c2n1Cc1ccc(-c2ccccc2-c2nnnn2Cc2oc(=O)oc2C)cc1 | 60% | 46% | 33% |  | 59% |  |  |  | 9% | 7% |  |  | 17%
6 | CCCCc1nc2cccc(C(=O)OCOC(=O)C(C)(C)C)c2n1Cc1ccc(-c2ccccc2-c2nn[nH]n2)cc1 | 95% | 86% | 96% | 50% | 92% | 1.08 min | 3.61 min | 0.69 min | 90% | 58% |  |  | 
7 | CCCCc1nc2cccc(C(=O)OCCN3CCCCC3)c2n1Cc1ccc(-c2ccccc2-c2nn[nH]n2)cc1 | 69% | 49% | 46% | 28% | 62% |  |  |  |  |  | 47% | 20% | 
8 | CCCCc1nc2cccc(C(=O)O)c2n1Cc1ccc(-c2ccccc2-c2nn[nH]n2)cc1 |  |  | 45% | 42% |  |  |  |  |  |  | 33% | 8% | 
9 | CCCCc1nc2cccc(C(=O)O)c2n1Cc1ccc(-c2ccccc2-c2nnnn2C)cc1 | 56% | 53% | 29% | 16% | 59% |  |  |  |  |  | 29% | 12% | 
10 | CCCCc1nc2cccc(C(=O)O)c2n1Cc1ccc(-c2ccccc2-c2nnn(COC(=O)C(C)(C)C)n2)cc1.CCCCc1nc2cccc(C(=O)O)c2n1Cc1ccc(-c2ccccc2-c2nnnn2COC(=O)C(C)(C)C)cc1 | 63% | 69% | 33% | 32% | 67% | 22.7 min | 9.8 min | 3.94 min | 4% | 7% |  |  | 
11 | CCCCc1nc2cccc(C(=O)OCCN3CCOCC3)c2n1Cc1ccc(-c2ccccc2-c2nn[nH]n2)cc1 | 96% | 96% | 96% | 66% | 96% |  |  |  |  |  | 94% | 67% | 

The next lines start with results.

Row | inhibition [2] | inhibition [4] | inhibition [5] | inhibition [6] | inhibition [7] | half-life [8] | half-life [9] | half-life [10] | inhibition [11] | inhibition [13] | SMILES | inhibition in vivo at 0.1 mg/kg (Rattus norvegicus [1]) | inhibition in vivo at 0.1 mg/kg (Rattus norvegicus [3]) | Inhibition [12]
12 |  | 63% | 46% | 47% | 68% |  |  |  |  |  | CCCCc1nc2cccc(C(=O)OCC)c2n1Cc1ccc(-c2ccccc2-c2nn[nH]n2)cc1 | 25% | 7% | 
13 |  |  |  |  |  | 4.92 min | 2.29 min | 2.73 min |  |  | CCOc1nc2cccc(C(=O)OC(C)OC(=O)OC3CCCCC3)c2n1Cc1ccc(-c2ccccc2-c2nnn[nH]2)cc1 (stereo not drawn) [CANDESARTAN CILEXETIL] |  |  | 
14 | 47% | 27% | 50% | 11% | 38% |  |  |  |  |  | CCCCc1nc2cccc(C(=O)OC)c2n1Cc1ccc(-c2ccccc2-c2nn[nH]n2)cc1 | 52% | 11% | 
15 | 67% | 48% | 78% | 6% | 54% |  |  |  | 84% | 100% | CCCC(=O)OCOC(=O)c1cccc2nc(OCC)n(Cc3ccc(-c4ccccc4-c4nn[nH]n4)cc3)c12 |  |  | 
16 | 79% | 67% | 84% | 12% | 80% |  |  |  | 91% | 70% | CCOc1nc2cccc(C(=O)OC(C)OC(=O)OC(C)C)c2n1Cc1ccc(-c2ccccc2-c2nn[nH]n2)cc1 (stereo not drawn) |  |  | 
17 | 78% | 59% | 79% | 23% | 72% |  |  |  | 84% | 66% | CCOc1nc2cccc(C(=O)OCOC(C)=O)c2n1Cc1ccc(-c2ccccc2-c2nn[nH]n2)cc1 |  |  | 
18 | 89% | 71% | 95% | 7% | 81% |  |  |  | 87% | 74% | CCOC(=O)OC(C)OC(=O)c1cccc2nc(OCC)n(Cc3ccc(-c4ccccc4-c4nn[nH]n4)cc3)c12 (stereo not drawn) |  |  | 
19 | 56% | 76% | 23% | 6% | 67% |  |  |  | -2% | -4% | CCOc1nc2cccc(C(=O)OCOC(=O)c3ccccc3)c2n1Cc1ccc(-c2ccccc2-c2nn[nH]n2)cc1 |  |  | 
20 | 83% | 60% | 86% | 25% | 79% |  |  |  | 77% | 35% | CCOc1nc2cccc(C(=O)OC(C)OC(=O)OC3CCC3)c2n1Cc1ccc(-c2ccccc2-c2nn[nH]n2)cc1 (stereo not drawn) |  |  | 
21 | 65% | 54% | 61% | 9% | 62% |  |  |  | 31% | 7% | CCOc1nc2cccc(C(=O)OCOC(=O)C3CCCC3)c2n1Cc1ccc(-c2ccccc2-c2nn[nH]n2)cc1 |  |  | 
22 | 87% | 75% | 80% | 36% | 82% |  |  |  | 76% | 38% | CCOc1nc2cccc(C(=O)OC(C)OC(=O)OC3CCCCC3)c2n1Cc1ccc(-c2ccccc2-c2nn[nH]n2)cc1 (stereo not drawn) |  |  | 
23 | 86% | 86% | 88% | 43% | 87% | 0.3 min | 0.48 min | 0.15 min | 77% | 42% | CCOc1nc2cccc(C(=O)OCOC(=O)C(C)(C)C)c2n1Cc1ccc(-c2ccccc2-c2nn[nH]n2)cc1 |  |  | 
24 | 81% | 79% | 84% | 47% | 78% |  |  |  | 85% | 58% | CCCCc1nc2cccc(C(=O)OC(C)OC(=O)OC3CCCCC3)c2n1Cc1ccc(-c2ccccc2-c2nn[nH]n2)cc1 (stereo not drawn) |  |  | 
25 | 89% | 75% | 84% | 61% | 81% |  |  |  | 89% | 64% | CCCCc1nc2cccc(C(=O)OC(C)OC(=O)OCC)c2n1Cc1ccc(-c2ccccc2-c2nn[nH]n2)cc1 (stereo not drawn) |  |  | 
26 | 68% | 64% | 55% | 14% | 77% |  |  |  | 14% | 5% | CCOc1nc2cccc(C(=O)OCOC(=O)OC3CCCC3)c2n1Cc1ccc(-c2ccccc2-c2nn[nH]n2)cc1 |  |  | 
